Measurements as given in ChEMBL document CHEMBL3992510, “Urea Derivatives of 2-Aryl-benzothiazol-5-amines: A New Class of Potential Drugs for Human African Trypanosomiasis” (J Med Chem, 2017).
Activity calls are given as the source filed them. The calls are words filed in the database; no cut-off is given here.

Key:
[1] = Drug level in mouse brain at 5 mg/kg, ip administered as single dose measured at 1 hr post dose by liquid chromatography/tandem mass spectrometric analysis; format: ADME, organism-based; settings: read-out: Drug uptake
How it was run: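 Single ip dose of 5 mg/kg in 5% DMSO/7% Tween 80/3% EtOH in 0.9% saline, three mice per compound (six for one compound). At 1 h, plasma is separated by centrifugation and brain homogenized in acetonitrile. Both are quantified by LC-MS/MS, with brain corrected for 3% v/w blood. Brain/plasma ratio is reported as mean ± SEM.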

[2] = Drug level in mouse brain at 50 mg/kg, po administered as single dose via gavage measured at 4 hrs post dose by liquid chromatography/tandem mass spectrometric analysis; format: ADME, organism-based; settings: read-out: Drug uptake
How it was run: (§1)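 Single 50 mg/kg oral dose in DMSO (5%), Tween 80 (7%), EtOH (3%) in 0.9% saline; groups of three mice killed at 1, 4, 8 and 24 h. Plasma separated by brief centrifugation; brain homogenised in acetonitrile; both assayed by LC-MS/MS, brain values corrected for 3% v/w blood content. Mean ± SEM of 3 mice; plasma LLQ 0.010 μM.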

[3] = Drug level in mouse plasma at 50 mg/kg, po administered as single dose via gavage measured at 4 hrs post dose by liquid chromatography/tandem mass spectrometric analysis; format: ADME, organism-based; how it was run: as §1
[4] = system: Plasma; assay: Drug level in Swiss-Webster mouse plasma infected with Trypanosoma brucei brucei TREU667 at 50 mg/kg, po bid administered via gavage for 10 days starting from 21 days post infection measured on day 7 prior to dose 15; format: ADME, organism-based; settings: in vivo
How it was run: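 Groups of five mice given 1 × 10^4 T. b. brucei TREU667 on day 0; from day 21, 50 mg/kg oral gavage every 12 h for 10 d (20 doses) in 200 μL Phosal 53 MCT (60%), PEG400 (30%), EtOH (10%). Tail blood drawn from 3 mice before dose 15 and 1 and 6 h after it, spotted on cards, LC-MS/MS.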

[5] = system: Plasma; assay: Drug level in Swiss-Webster mouse plasma infected with Trypanosoma brucei rhodesiense STIB900 at 50 mg/kg, po bid administered via gavage for 4 days starting from 2 days post infection measured on day 3 prior to dose 7; format: ADME, organism-based; settings: in vivo
How it was run: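 Female Swiss-Webster mice (ND4 outbred, 6−8 weeks), groups of five, infected day 0 with 1 × 10^4 T. b. rhodesiense STIB900; 50 mg/kg oral gavage every 12 h days 2−5 (eight doses) in 200 μL DMSO 5%, Tween 80 7%, EtOH 3% in 0.9% saline. Tail blood from 3 mice before dose 7, then 1 and 6 h post-dose, spotted on cards, LC-MS/MS.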

[6] = Selectivity index, ratio of EC50 for human HepG2 cells to EC50 for Trypanosoma brucei brucei BF427; format: toxicity; settings: read-out: Ratio EC50
[7] = Drug level in mouse brain at 50 mg/kg, po administered as single dose via gavage measured at 1 hr post dose by liquid chromatography/tandem mass spectrometric analysis; format: ADME, organism-based; settings: read-out: Drug uptake; how it was run: as §1
[8] = Drug level in mouse plasma at 50 mg/kg, po administered as single dose via gavage measured at 24 hrs post dose by liquid chromatography/tandem mass spectrometric analysis; format: ADME, organism-based; how it was run: as §1
[9] = Drug level in mouse brain at 50 mg/kg, po administered as single dose via gavage measured at 8 hrs post dose by liquid chromatography/tandem mass spectrometric analysis; format: ADME, organism-based; settings: read-out: Drug uptake; how it was run: as §1
[10] = Drug level in Swiss-Webster mouse plasma infected with Trypanosoma brucei brucei TREU667 at 50 mg/kg, po bid administered via gavage for 10 days starting from 21 days post infection measured at 6 hrs post last dose; format: ADME, organism-based
[11] = AUC (0 to infinity) in mouse plasma at 50 mg/kg, po administered as single dose via gavage by liquid chromatography/tandem mass spectrometric analysis; format: ADME, organism-based; parameters: dose 50 mg/kg, time infinity, route oral
How it was run: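 Time course after a single 50 mg/kg oral dose in 5% DMSO/7% Tween 80/3% EtOH in 0.9% saline. Mice are sacrificed in groups of three at 1, 4, 8 and 24 h. Plasma is separated by centrifugation and brain homogenized in acetonitrile, both measured by LC-MS/MS. Brain values are corrected for 3% v/w blood. Lower limit of quantitation 0.010 μM. Values are means ± SEM.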

[12] = system: Trypanosoma brucei brucei; assay: Anti-parasitic activity against Trypanosoma brucei brucei TREU667 infected in mouse assessed as reduction in parasitemia at 50 mg/kg, bid administered via oral gavage on day 21 to 30 post infection measured on day 180 by microscopic method; format: functional, organism-based
How it was run: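 Groups of five mice are infected on day 0 with 1 × 10^4 parasites to give a chronic infection. From day 21, mice receive 50 mg/kg orally b.i.d. for 10 days (20 doses) in 200 μL of 60% Phosal 53 MCT/30% PEG400/10% EtOH; a vehicle-only group runs alongside. Tail blood slides are examined microscopically until 180 days postinfection. Three mice are sampled before dose 15 and at 1 and 6 h after.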

## O=C(Nc1ccc2sc(-c3ccc(F)c(F)c3)nc2c1)N1CC[C@H](F)C1
[1]
  concentration at 1 h: 9.07 µM
[2]
  concentration at 4 h: 45.2 µM
[3]
  concentration at 4 h: 10.2 µM
[4]
  concentration: 15.8 µM
[5]
  concentration: 9.1 µM
[6]
  selectivity ratio: > 1440
[7]
  concentration at 1 h: 38.2 µM
[8]
  concentration at 24 h: 0.01 µM
[9]
  concentration at 8 h: 48.1 µM
[10]
  concentration at 6 h: 26.7 µM
[11]
  AUC(0-inf): 180 µM·h
[12]
  Activity: Active
